≈ marks a conversion by molar mass, not a printed value.
Each molecule was assayed on Plasmodium falciparum (assay: Minimum inhibitory concentration against schizont maturation in Plasmodium falciparum NF-54).
Type: functional
Procedure, shortened: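 Rieckmann micro-assay with P. falciparum NF-54 cultured in RPMI-1640 (25 mM HEPES, 1% D-glucose, 0.23% NaHCO3, 10% heat-inactivated human serum), sorbitol-synchronized to ring stage. Start at ~1% parasitaemia, 3% haematocrit; compounds 0.25–50 µg/mL in duplicate, 37 °C candle jar, 36–40 h. Giemsa smears scored by microscopy; MIC = lowest concentration blocking complete maturation to schizonts.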

**Q.** Which MIC does the source give for O=[N+]([O-])c1cccc(-c2cc(-c3ccncc3)nc(N3CCN(Cc4ccccc4)CC3)n2)c1 here?
**A.** 2 µg/mL (≈ 4.42 µM)

**Q.** Cc1ccc(-c2cc(-c3ccncc3)nc(N3CCN(Cc4ccccc4)CC3)n2)cc1C was tested. Which MIC did it give?
**A.** 1 µg/mL (≈ 2.3 µM)

**Q.** Cc1ccc(-c2cc(-c3ccncc3)nc(N3CCN(c4ccccc4)CC3)n2)cc1C was tested. Which MIC did it give?
**A.** 2 µg/mL (≈ 4.74 µM)

**Q.** Which MIC does the source give for COc1cc(-c2cc(-c3ccncc3)nc(N3CCN(C)CC3)n2)cc(OC)c1OC here?
**A.** 10 µg/mL (≈ 23.7 µM)

**Q.** CSc1ccc(-c2cc(-c3ccncc3)nc(N3CCN(C)CC3)n2)cc1 was tested. Which MIC did it give?
**A.** 1 µg/mL (≈ 2.65 µM)

**Q.** With Cc1ccc(-c2cc(-c3ccncc3)nc(N3CCN(C)CC3)n2)cc1 as the molecule, how does the MIC read?
**A.** 1 µg/mL (≈ 2.89 µM)

**Q.** How did the MIC turn out when Clc1ccc(-c2cc(-c3ccncc3)nc(N3CCN(Cc4ccccc4)CC3)n2)cc1 was run?
**A.** 10 µg/mL (≈ 22.6 µM)

**Q.** With COc1ccc(OC)c(-c2cc(-c3ccncc3)nc(N3CCN(Cc4ccccc4)CC3)n2)c1 as the molecule, how does the MIC read?
**A.** 1 µg/mL (≈ 2.14 µM)

**Q.** With O=[N+]([O-])c1cccc(-c2cc(-c3ccncc3)nc(N3CCN(c4ccccc4)CC3)n2)c1 as the molecule, how does the MIC read?
**A.** 10 µg/mL (≈ 22.8 µM)

**Q.** How did the MIC turn out when Cc1ccc(-c2cc(-c3ccncc3)nc(N3CCN(Cc4ccccc4)CC3)n2)cc1 was run?
**A.** 2 µg/mL (≈ 4.74 µM)

**Q.** Which MIC does the source give for COc1ccc(OC)c(-c2cc(-c3ccncc3)nc(N3CCN(C)CC3)n2)c1 here?
**A.** 0.5 µg/mL (≈ 1.28 µM)

**Q.** How did the MIC turn out when COc1cc(OC)c(-c2cc(-c3ccncc3)nc(N3CCN(C)CC3)n2)cc1OC was run?
**A.** 2 µg/mL (≈ 4.74 µM)

**Q.** With Clc1ccc(-c2cc(-c3ccncc3)nc(N3CCN(c4ccccc4)CC3)n2)cc1 as the molecule, how does the MIC read?
**A.** 10 µg/mL (≈ 23.4 µM)

**Q.** How did the MIC turn out when CSc1ccc(-c2cc(-c3ccncc3)nc(N3CCN(c4ccccc4)CC3)n2)cc1 was run?
**A.** 10 µg/mL (≈ 22.7 µM)

**Q.** CN1CCN(c2nc(-c3ccccc3)cc(-c3ccncc3)n2)CC1 was tested. Which MIC did it give?
**A.** 1 µg/mL (≈ 3.02 µM)

**Q.** With COc1ccc(-c2cc(-c3ccncc3)nc(N3CCN(C)CC3)n2)cc1 as the molecule, how does the MIC read?
**A.** 1 µg/mL (≈ 2.77 µM)

**Q.** Which MIC does the source give for CCc1nc(N)nc(N)c1-c1ccc(Cl)cc1 [PYRIMETHAMINE] here?
**A.** 10 µg/mL (≈ 40.2 µM)

**Q.** With COc1ccc(-c2cc(-c3ccncc3)nc(N3CCN(Cc4ccccc4)CC3)n2)cc1 as the molecule, how does the MIC read?
**A.** 1 µg/mL (≈ 2.29 µM)

**Q.** How did the MIC turn out when Cc1ccc(-c2cc(-c3ccncc3)nc(N3CCN(c4ccccc4)CC3)n2)cc1 was run?
**A.** 1 µg/mL (≈ 2.45 µM)

**Q.** For COc1cc(OC)c(-c2cc(-c3ccncc3)nc(N3CCN(c4ccccc4)CC3)n2)cc1OC, which MIC is on record?
**A.** 10 µg/mL (≈ 20.7 µM)

**Q.** With CSc1ccc(-c2cc(-c3ccncc3)nc(N3CCN(Cc4ccccc4)CC3)n2)cc1 as the molecule, how does the MIC read?
**A.** 2 µg/mL (≈ 4.41 µM)

**Q.** COc1ccc(OC)c(-c2cc(-c3ccncc3)nc(N3CCN(c4ccccc4)CC3)n2)c1 was tested. Which MIC did it give?
**A.** 2 µg/mL (≈ 4.41 µM)

**Q.** For c1ccc(-c2cc(-c3ccncc3)nc(N3CCN(c4ccccc4)CC3)n2)cc1, which MIC is on record?
**A.** 10 µg/mL (≈ 25.4 µM)

**Q.** COc1ccc(-c2cc(-c3ccncc3)nc(N3CCN(c4ccccc4)CC3)n2)cc1 was tested. Which MIC did it give?
**A.** 2 µg/mL (≈ 4.72 µM)

**Q.** CN1CCN(c2nc(-c3ccncc3)cc(-c3cccc([N+](=O)[O-])c3)n2)CC1 was tested. Which MIC did it give?
**A.** 1 µg/mL (≈ 2.66 µM)

**Q.** How did the MIC turn out when COc1cc(OC)c(-c2cc(-c3ccncc3)nc(N3CCN(Cc4ccccc4)CC3)n2)cc1OC was run?
**A.** 2 µg/mL (≈ 4.02 µM)

**Q.** How did the MIC turn out when COc1cc(-c2cc(-c3ccncc3)nc(N3CCN(c4ccccc4)CC3)n2)cc(OC)c1OC was run?
**A.** 50 µg/mL (≈ 103 µM)

**Q.** For c1ccc(CN2CCN(c3nc(-c4ccccc4)cc(-c4ccncc4)n3)CC2)cc1, which MIC is on record?
**A.** 2 µg/mL (≈ 4.91 µM)

**Q.** Cc1ccc(-c2cc(-c3ccncc3)nc(N3CCN(C)CC3)n2)cc1C was tested. Which MIC did it give?
**A.** 0.5 µg/mL (≈ 1.39 µM)

**Q.** How did the MIC turn out when COc1cc(-c2cc(-c3ccncc3)nc(N3CCN(Cc4ccccc4)CC3)n2)cc(OC)c1OC was run?
**A.** 10 µg/mL (≈ 20.1 µM)

**Q.** With CN1CCN(c2nc(-c3ccncc3)cc(-c3ccc(Cl)cc3)n2)CC1 as the molecule, how does the MIC read?
**A.** 2 µg/mL (≈ 5.47 µM)

From ChEMBL document CHEMBL1139633, “Antimalarial activity and synthesis of new trisubstituted pyrimidines” (2005)
